Drawing on ChEMBL document CHEMBL1124046, “2-Methyl-1,3-dioxaazaspiro[4.5]decanes as novel muscarinic cholinergic agonists” (J Med Chem, 1988), this text covers Ratio, K app and inhibition for eight compounds.

A short description of assay [1]: Ratio of NMS/oxo-M apparent binding affinities (Kapp). The method in brief:
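Two rat cortical membrane binding assays, each in triplicate with at least four concentrations, Kapp corrected for radioligand occupancy. [3H]N-methylscopolamine (0.1 nM) run in 20 mM HEPES Krebs' buffer pH 7.4, 60 min at 30 °C. [3H]oxotremorine-M (3.0 nM) run in 20 mM HEPES pH 7.4, 40 min at 30 °C. Ratio taken as NMS Kapp over oxo-M Kapp.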

The target in assay [2] is T1, Muscarinic acetylcholine receptor (Rattus norvegicus) (UniProt P08482+P08483+P08485+P08911+P10980). In words: Apparent binding affinity at Muscarinic acetylcholine receptor by displacing [3H]oxotremorine-M in rat cortex. It is filed as tissue-based. In short, it runs like this: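 Membranes from male Sprague-Dawley rat (250-300 g) cortex in 20 mM HEPES buffer pH 7.4; displacement of 3.0 nM [3H]oxotremorine-M, 40 min at 30 °C, ended by filtration onto polyethylenimine-presoaked GF/C filters. Triplicates, at least four concentrations per curve; apparent affinity constant corrected for radioligand occupancy, in µM, geometric mean of n experiments.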

In assay [3] the target is T1, Muscarinic acetylcholine receptor (Rattus norvegicus). The settings on record: Cortex.
Assay [4] has the same target. As to the kind of experiment: Percent inhibition of [3H]N-methylscopolamine (NMS) binding to Muscarinic acetylcholine receptor in rat cortex at a concentration of >100 uM. The method in brief: (§1)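 Rat cortical membranes (male Sprague-Dawley, 250-300 g). Test compound at a single stated concentration; percent inhibition of specific binding is reported. [3H]-N-methylscopolamine (0.1 nM) in 20 mM HEPES Krebs' buffer pH 7.4, 60 min at 30 °C; [3H]oxotremorine-M (3.0 nM) in 20 mM HEPES buffer pH 7.4, 40 min at 30 °C. Ended by filtration.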

Assay [5] has the same target. As to the kind of experiment: Percent inhibition of [3H]oxotremorine-M binding to Muscarinic acetylcholine receptor in rat cortex at a concentration of >10 uM. The method in brief:
as §1

Assay [6] shares this target. As to the kind of experiment: Apparent binding affinity at Muscarinic acetylcholine receptor by displacing [3H]oxotremorine-M in rat cortex at a concentration of >10 uM. It is filed as tissue-based. The method in brief:
(§2)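 Membranes from cortex of male Sprague-Dawley rats (250-300 g). Displacement curves with 0.1 nM [3H]-N-methylscopolamine in 20 mM HEPES Krebs' buffer pH 7.4, 60 min at 30 °C; or with 3.0 nM [3H]oxotremorine-M in 20 mM HEPES buffer pH 7.4, 40 min at 30 °C. Filtration read-out. Triplicates, at least four concentrations. Kapp corrected for radioligand occupancy; geometric mean of n experiments.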

Assay [7] shares this target. As to the kind of experiment: Apparent binding affinity at Muscarinic acetylcholine receptor, by displacing [3H]N-methylscopolamine (NMS) in rat cortex at a concentration of >100 uM. It is filed as tissue-based. In short, it runs like this:
as §2

Assay [8] shares this target. The settings on record: Cortex. The source holds these as a separate data set.
The target is the same in assay [9]. The settings on record: Cortex. The source holds these as a separate data set.
Assay [10] shares this target. The settings on record: Cortex. The source holds these as a separate data set.
Assay [11] shares this target. The settings on record: Cortex. The source holds these as a separate data set.

Structures are written as SMILES.

On to `C[C@H]1OCC2(CN3CCC2CC3)O1` (stereo partly drawn), for which, in assay [1], the Ratio worked out at 140. The K app in assay [2] stood at 0.035 µM; in assay [3] it was 4.9 µM.

Consider `CC1OCC2(CCCN(C)C2)O1` (stereo in doubt; 4a), for which the inhibition in [4] turned out to be 24%; in [5], 4%.

Turning to `CCC1OCC2(CCN(C)CC2)O1` (stereo not drawn), the Ratio in assay [1] was determined as 24. The K app in [2] came out at 0.22 µM; in assay [3], 5.3 µM.

On to `CC1OCC2(CCCNC2)O1` (stereo not drawn), for which the inhibition in assay [6] came to 13%; in [7], 20%; in assay [4], 29%; in [5], 25%.

Regarding `CCN1C(=O)CC2(CCN(C)CC2)C1=O`, the Ratio in assay [1] came to 130. Besides, the K app was 0.04 µM in [2] and 5 µM in [8].

For `C[N+](C)(C)CCOC(N)=O`, the Ratio in assay [1] turned out to be 4100. The K app was determined as 24 µM in [3] and 0.0058 µM in [9].

Turning to `CC1OCC2(CCNCC2)O1` (stereo not drawn), the Ratio in [1] turned out to be 470. Besides, the figures for the K app in [10] and in [11] were 0.092 µM and 43 µM, respectively.

As to `CC1OCC2(CCCN(C)C2)O1` (stereo in doubt; 4b), the inhibition stood at 19% in assay [4] and 10% in [5].

As usually defined, the inhibition is how much of the control response was suppressed.
